According to publication PMC5197073 (Theranostics, 2017):

Experiments:
[1] = tested on: C38 mouse colorectal carcinoma; experiment: In vivo growth inhibition of s.c. C38 tumors; details: C57Bl/6 mice, 100 mg/kg p.o. 5 times a week for two weeks; vs vehicle; P=0.0048
Outline: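 C38 fragments, kept by serial s.c. passage, cut into 5×5×5 mm cubes and implanted into the backs of anaesthetised 8-week-old female C57Bl/6 mice. Dosing started on day 13, once daily by feeding tube, 5 days/week. Vehicle was 2% carboxymethylcellulose with 2 mg/mL methyl-4-hydroxybenzoate, also given to controls. Calipers were used three times weekly, with volume = length × width² × π/6.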

[2] = Intratumoral drug concentration and distribution by MALDI-MSI in C38 tumors; type: in vivo, mouse; details: 100 mg/kg p.o. for two weeks
[3] = Intratumoral drug concentration and distribution by MALDI-MSI in C26 tumors; type: in vivo, mouse; details: for intratumoral drug distribution (MALDI-MSI): C26 tumors, 100 mg/kg p.o. for two weeks
C38 tumors = experiment: Microvessel areas; type: in vivo, mouse; details: C38 model, 100 mg/kg p.o. for two weeks; P<0.03
desmin = experiment: Pericyte desmin expression in C26 tumors; type: in vivo, mouse; details: C26 model, 100 mg/kg p.o. for two weeks; sunitinib P=0.0135, motesanib P<0.05
C26 tumors = experiment: Intratumoral hypoxia; type: in vivo, mouse; details: C26 model, 100 mg/kg p.o. for two weeks; P=0.0152
PDGFRβ = details: ref [18]; cited from earlier work
[4] = tested on: C38 mouse colorectal carcinoma; details: C57Bl/6 mice; previously published study; ref [38]; cited from earlier work

Structure (SMILES) | intratumoral drug distribution (MALDI-MSI) [2] | intratumoral drug distribution (MALDI-MSI) [3] | intratumoral drug concentration vs untreated controls ([2]; P=0.0006) | intratumoral vatalanib concentration ([2]; C57Bl/6 mice, P=0.0025 vs C26) [µmol/mL] | C38 tumor growth inhibition [1] | intratumoral microvessel areas (antivascular/antiangiogenic effect) (C38 tumors) | pericyte desmin expression (desmin) | intratumoral hypoxia (C26 tumors) | IC50 value against PDGFRβ, rank among the tested RTKIs (PDGFRβ) | rank of intratumoral concentration among the five RTKIs ([3]; mouse, in vivo, po, 100 mg/kg) | C38 tumor burdens [4]
Cc1ccc(Nc2nccc(N(C)c3ccc4c(C)n(C)nc4c3)n2)cc1S(N)(=O)=O [pazopanib] | trace-level | inhomogeneous |  |  | no significant tumor growth inhibitory | no significant |  |  |  |  | 
CNC(=O)c1cc(Oc2ccc(NC(=O)Nc3ccc(Cl)c(C(F)(F)F)c3)cc2)ccn1 [sorafenib] | trace-level | Only traces |  |  | no significant tumor growth inhibitory | no significant |  |  |  |  | 
CCN(CC)CCNC(=O)c1c(C)[nH]c(/C=C2\C(=O)Nc3ccc(F)cc32)c1C [sunitinib] | well-distributed | homogeneously distributed |  |  | significant antitumor | significant | suppressed | significantly increased | lowest IC50 value | highest values | 

Second part, led by results:

intratumoral drug distribution (MALDI-MSI) [2] | intratumoral drug distribution (MALDI-MSI) [3] | intratumoral drug concentration vs untreated controls ([2]; P=0.0006) | intratumoral vatalanib concentration ([2]; C57Bl/6 mice, P=0.0025 vs C26) [µmol/mL] | Structure (SMILES) | C38 tumor growth inhibition [1] | intratumoral microvessel areas (antivascular/antiangiogenic effect) (C38 tumors) | pericyte desmin expression (desmin) | intratumoral hypoxia (C26 tumors) | IC50 value against PDGFRβ, rank among the tested RTKIs (PDGFRβ) | rank of intratumoral concentration among the five RTKIs ([3]; mouse, in vivo, po, 100 mg/kg) | C38 tumor burdens [4]
trace-level | inhomogeneous |  |  | CC1(C)CNc2cc(NC(=O)c3cccnc3NCc3ccncc3)ccc21 [motesanib] | no significant tumor growth inhibitory | no significant | significantly decreased |  |  |  | 
well-distributed | Only traces | significantly higher | 0.116 | Clc1ccc(Nc2nnc(Cc3ccncc3)c3ccccc23)cc1 [vatalanib] | robust and significant growth-inhibitory effect | significant decrease |  |  |  |  | significantly decreased
